# Assay results published in ChEMBL document CHEMBL1123389, “3-Hydroxy-3-methylglutaryl-coenzyme A reductase inhibitors. 2. Structural modification of 7-(substituted aryl)-3,5-dihydroxy-6-heptenoic acids and their lactone derivatives” (J Med Chem, 1986).
# pIC50: −log10 of the molar value.
# Experiments:
# [1] = molecular target: T1, 3-hydroxy-3-methylglutaryl-coenzyme A reductase (Rattus norvegicus, UniProt P51639); experiment: Inhibition of solubilized, partially purified rat liver HMG-CoA reductase
# T1 sequence (P51639 whole entry): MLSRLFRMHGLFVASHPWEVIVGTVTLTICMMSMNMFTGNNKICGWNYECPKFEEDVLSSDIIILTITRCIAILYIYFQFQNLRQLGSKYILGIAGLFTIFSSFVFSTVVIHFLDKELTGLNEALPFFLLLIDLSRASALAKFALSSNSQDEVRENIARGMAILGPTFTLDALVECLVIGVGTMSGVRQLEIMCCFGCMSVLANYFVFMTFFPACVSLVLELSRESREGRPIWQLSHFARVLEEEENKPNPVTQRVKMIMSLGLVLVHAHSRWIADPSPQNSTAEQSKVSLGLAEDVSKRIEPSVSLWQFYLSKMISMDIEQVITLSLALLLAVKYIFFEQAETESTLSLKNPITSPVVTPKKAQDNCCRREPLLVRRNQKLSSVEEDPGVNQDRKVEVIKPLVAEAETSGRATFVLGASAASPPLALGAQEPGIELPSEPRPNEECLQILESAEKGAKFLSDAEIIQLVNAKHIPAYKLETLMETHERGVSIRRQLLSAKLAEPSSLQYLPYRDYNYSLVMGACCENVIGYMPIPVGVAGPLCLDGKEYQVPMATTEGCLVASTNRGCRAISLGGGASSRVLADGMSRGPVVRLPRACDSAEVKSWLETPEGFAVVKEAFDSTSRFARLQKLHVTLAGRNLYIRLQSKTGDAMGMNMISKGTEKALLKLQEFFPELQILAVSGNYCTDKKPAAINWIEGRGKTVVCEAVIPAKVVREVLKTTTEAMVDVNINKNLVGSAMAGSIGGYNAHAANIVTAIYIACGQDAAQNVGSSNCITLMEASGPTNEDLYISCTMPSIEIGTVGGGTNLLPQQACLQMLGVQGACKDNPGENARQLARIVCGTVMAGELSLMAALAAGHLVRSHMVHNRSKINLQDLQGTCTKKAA
# Summary of the method: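 Enzyme solubilized from fresh microsomes and purified through the second ammonium sulfate precipitation. It was diluted in 100 mM phosphate, pH 7.2, to give 50 000–60 000 dpm per 100 μL in control. Assay mix (0.8 mL): phosphate pH 7.2 100 mM, MgCl2 3 mM, NADP 3 mM, glucose 6-phosphate 10 mM, G6PDH 3 units, glutathione 50 mM, [14C]HMG-CoA 0.2 mM. Compounds were added as dihydroxy acid Na salts at multiple concentrations. Incubation ran 40 min at 37 °C, stopped with HCl, then lactonized. [14C]mevalonolactone was separated on Bio-Rex 5 and counted. IC50 came from a least-squares line of % inhibition vs concentration.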
# [2] = molecular target: T2, 3-hydroxy-3-methylglutaryl-coenzyme A reductase (Rattus norvegicus) (UniProt P51639); experiment: Relative potency to inhibit solubilized, partially purified rat liver HMG-CoA reductase compared with that of compactin.
# T2 sequence (whole entry): T1 sequence (P51639 whole entry)
pIC50 [1],Relative potency [2],Structure (SMILES)
3.93,0.016,O=C1C[C@H](O)C[C@@H](/C=C/c2c(Cl)cc(Cl)cc2OCc2cc[n+]([O-])cc2)O1
,38,O=C1C[C@H](O)C[C@@H](CCc2c(Cl)cc(Cl)cc2OCc2ccc(F)cc2)O1 (stereo in doubt; 66) [listing 1 of 2 here]
6.00,3.3,O=C1C[C@H](O)C[C@@H](/C=C/c2c(Cl)cc(Cl)cc2OCCOc2ccc(Cl)cc2)O1
5.28,,O=C1C[C@H](O)C[C@@H](CCc2c(Cl)cc(Cl)cc2OCc2ccccc2)O1 (stereo in doubt; 8a(-)) [listing 1 of 2 here]
3.91,0.016,O=C1C[C@H](O)C[C@@H](/C=C/c2c(Cl)cc(Cl)cc2OCc2ccc[n+]([O-])c2)O1
6.12,3.2,C=CCOc1cc(Cl)cc(Cl)c1/C=C/[C@@H]1C[C@@H](O)CC(=O)O1
6.41,6,O=C1C[C@H](O)C[C@@H](CCc2c(Cl)cc(Cl)cc2COc2ccccc2)O1
7.12,,O=C1C[C@H](O)C[C@@H](CCc2c(Cl)cc(Cl)cc2OCc2ccc(F)cc2)O1 (stereo in doubt; 66) [listing 2 of 2 here]
5.52,0.7,O=C1C[C@H](O)C[C@@H](/C=C/c2c(Cl)cc(Cl)cc2OCCC23CC4CC(CC(C4)C2)C3)O1
6.12,4.4,O=C1C[C@H](O)CC(CCc2c(Cl)cc(Cl)cc2OCC2CCCCC2)O1 (some centres not stated)
6.70,7.5,O=C1C[C@H](O)C[C@@H](/C=C/c2c(Cl)cc(Cl)cc2OCc2ccc(F)cc2)O1
6.24,3.4,O=C1C[C@H](O)C[C@@H](/C=C/c2c(Cl)cc(Cl)cc2OCc2cccc(F)c2)O1
4.42,0.09,CC(CCOc1cc(Cl)cc(Cl)c1/C=C/[C@@H]1C[C@@H](O)CC(=O)O1)CC(C)(C)C (some centres not stated)
4.77,0.12,O=C1C[C@H](O)C[C@@H](/C=C/c2ccc(OCc3ccc(F)cc3)c(Cl)c2Cl)O1
4.89,,CCCCCOc1c(Cl)cc(Cl)cc1/C=C/[C@@H]1C[C@@H](O)CC(=O)O1
6.37,3.5,O=C1C[C@H](O)C[C@@H](/C=C/c2c(Cl)cc(Cl)cc2OCc2ccccc2)O1 (racemic)
6.82,10,O=C1C[C@H](O)CC(CCc2c(Cl)cc(Cl)cc2OCc2ccccc2F)O1 (some centres not stated)
5.70,1.25,N#Cc1ccc(COc2cc(Cl)cc(Cl)c2/C=C/[C@@H]2C[C@@H](O)CC(=O)O2)cc1
6.29,5.9,O=C1C[C@H](O)C[C@@H](/C=C/c2c(Cl)cc(Cl)cc2OCc2ccccc2F)O1
6.21,3.7,Cc1cc(OCc2ccccc2)cc(C)c1/C=C/[C@@H]1C[C@@H](O)CC(=O)O1
4.46,,O=C1C[C@H](O)C[C@@H](/C=C/c2ccc(Cl)c(Cl)c2)O1

pIC50 [1],Relative potency [2],Structure (SMILES)
6.00,2.4,CCCCCOc1cc(Cl)cc(Cl)c1/C=C/[C@@H]1C[C@@H](O)CC(=O)O1
6.70,7.5,O=C1C[C@H](O)C[C@@H](/C=C/c2c(Cl)cc(Cl)cc2OCc2ccc(F)cc2F)O1
6.48,4.5,O=C1C[C@H](O)CC(CCc2c(Cl)cc(Cl)cc2Oc2ccccc2)O1 (some centres not stated)
,0.25,O=C1C[C@H](O)C[C@@H](CCc2c(Cl)cc(Cl)cc2OCc2ccccc2)O1 (stereo in doubt; 8a(-)) [listing 2 of 2 here]
,0.08,O=C1C[C@H](O)C[C@@H](/C=C/c2ccc(Cl)cc2Cl)O1
5.47,0.6,O=C1C[C@H](O)C[C@@H](/C=C/c2c(Cl)cc(Cl)cc2OCc2cccnc2)O1
6.35,4,O=C1C[C@H](O)C[C@@H](/C=C/c2c(Cl)cc(OCc3ccccc3)cc2Cl)O1
6.22,3,O=C1C[C@H](O)C[C@@H](/C=C/c2c(Cl)cc(Cl)cc2OCc2ccco2)O1
5.20,0.7,O=C1C[C@H](O)C[C@@H](/C=C/c2c(Cl)cc(Cl)cc2OC(c2ccccc2)c2ccccc2)O1
5.31,0.3,Cc1ccc(COc2cc(Cl)cc(Cl)c2/C=C/[C@@H]2C[C@@H](O)CC(=O)O2)cc1
5.92,1.8,O=C1C[C@H](O)C[C@@H](/C=C/c2c(Cl)cc(Cl)cc2OCc2ccccn2)O1
6.17,2.7,O=C1C[C@H](O)C[C@@H](/C=C/c2c(Cl)cc(OCc3ccc(F)cc3)cc2Cl)O1
5.52,0.63,O=C1C[C@H](O)C[C@@H](/C=C/c2ccccc2-c2ccccc2)O1
7.30,,O=C1C[C@H](O)C[C@@H](CCc2c(Cl)cc(Cl)cc2OCc2ccc(F)cc2)O1 (stereo in doubt; 66(+)) [listing 1 of 2 here]
5.10,0.14,O=C1C[C@H](O)C[C@@H](/C=C/c2c(Cl)cccc2Cl)O1
7.17,,O=C1C[C@H](O)C[C@@H](CCc2c(Cl)cc(Cl)cc2OCc2ccccc2)O1 (stereo in doubt; 8a(+)) [listing 1 of 2 here]
4.96,0.4,COCCOCOc1cc(Cl)cc(Cl)c1/C=C/[C@@H]1C[C@@H](O)CC(=O)O1
,58,O=C1C[C@H](O)C[C@@H](CCc2c(Cl)cc(Cl)cc2OCc2ccc(F)cc2)O1 (stereo in doubt; 66(+)) [listing 2 of 2 here]
6.32,5,O=C1C[C@H](O)C[C@@H](/C=C/c2c(Cl)cc(Cl)cc2OCCc2ccccc2)O1
6.68,8,O=C1C[C@H](O)CC(CCc2c(Cl)cc(Cl)cc2OCc2cccc(F)c2)O1 (some centres not stated)
3.55,0.004,O=C1C[C@H](O)C[C@@H](/C=C/c2ccccc2)O1

pIC50 [1],Relative potency [2],Structure (SMILES)
,19.1,O=C1C[C@H](O)C[C@@H](CCc2c(Cl)cc(Cl)cc2OCc2ccccc2)O1 (stereo in doubt; 8a(+)) [listing 2 of 2 here]
4.26,,O=C1C[C@H](O)C[C@@H](/C=C/c2ccc(-c3ccccc3)cc2)O1
4.19,0.017,O=C1C[C@H](O)C[C@@H](/C=C/c2cccc(Cl)c2Cl)O1
5.60,1.7,O=C1C[C@H](O)C[C@@H](/C=C/c2c(Cl)cc(Cl)cc2OCc2ccc(Cl)cc2)O1
5.72,1.1,O=C1C[C@H](O)C[C@@H](/C=C/c2c(Cl)cc(Cl)cc2OC/C=C/c2ccccc2)O1
5.36,0.4,O=C1C[C@H](O)C[C@@H](/C=C/c2c(Cl)cc(Cl)cc2OCc2cccc3ccccc23)O1
,12,O=C1C[C@H](O)C[C@@H](CCc2c(Cl)cc(Cl)cc2OCc2ccccc2)O1 (racemic) [listing 1 of 2 here]
5.43,0.6,O=C1C[C@H](O)C[C@@H](/C=C/c2c(Cl)cc(Cl)cc2OCc2ccncc2)O1
5.96,1.4,O=C1C[C@H](O)C[C@@H](/C=C/c2c(Cl)cc(Cl)cc2Oc2ccccc2)O1
5.10,0.2,O=C1C[C@H](O)CC(CCc2c(O)cc(Cl)cc2Cl)O1 (some centres not stated)
6.70,,O=C1C[C@H](O)C[C@@H](CCc2c(Cl)cc(Cl)cc2OCc2ccccc2)O1 (racemic) [listing 2 of 2 here]
6.15,2.3,O=C1C[C@H](O)C[C@@H](/C=C/c2c(Cl)cc(Cl)cc2OCc2c(F)c(F)c(F)c(F)c2F)O1
6.22,3,O=C1C[C@H](O)C[C@@H](/C=C/c2c(Cl)cc(Cl)cc2OCc2cccs2)O1
4.52,,Cc1ccc(/C=C/[C@@H]2C[C@@H](O)CC(=O)O2)c(C)c1
4.89,0.16,O=C1C[C@H](O)CC(CCc2c(Cl)cc(Cl)cc2OCc2ccc(C(F)(F)F)cc2)O1 (some centres not stated)
5.59,0.8,COc1ccc(COc2cc(Cl)cc(Cl)c2/C=C/[C@@H]2C[C@@H](O)CC(=O)O2)cc1
6.12,2.1,CSCOc1cc(Cl)cc(Cl)c1/C=C/[C@@H]1C[C@@H](O)CC(=O)O1
5.84,1.6,O=C1C[C@H](O)C[C@@H](/C=C/c2c(Cl)cc(Cl)cc2OCCCc2ccccc2)O1
5.13,0.15,O=C1C[C@H](O)C[C@@H](/C=C/c2ccccc2Cl)O1
